Screening data from PubChem.
A selection: hits, their analogues and other compounds. The true share with any hit is near 3.5%.
SIAE inh – human SIAE inhibition, primary screen; actives 0.69% (n = 370,000); SIAE FP-Rh probe binding, fluorescence polarization; AID 1053197; inhibition, % at 9.66 µM; Q9HAT2;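 active = inhibition above a cutoff: mean of compounds within the control limits plus 3 SD of those, cut at about 17% in these data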;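 also: 0% = plate median of compound wells and 100% = probe without SIAE protein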
HTRA1 inh – inhibitors of human serine peptidase HTRA1. Q92743. recombinant HTRA1, FP-rhodamine activity-based probe, fluorescence polarization. inhibition, % at 5.96 µM. actives 0.5% (n = 340,000). AID 504803; in the data active = inhibition above about 36%;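 also: 0% = enzyme with DMSO and 100% = wells lacking enzyme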
PRMT1 inh – PRMT1 (human) inhibition, primary screen | inhibition, % at 2.79 µM | actives 1.3% (n = 370,000) | Q99873 | recombinant PRMT1, activity-based probe fluorescence polarization;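 active = inhibition above about 21% made by adding two undisclosed values, limit read from the data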
ABHD4 inh – inhibitors of mouse ABHD4. inhibition, % at 8.92 µM. actives 0.54% (n = 370,000). purified mABHD4, FP-Rh probe fluorescence polarization. Q8VD66;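 active = inhibition exceeding the mean over every tested compound plus 3 SD, cut at about 30% in these data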;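 also: 0% = plate median of compound wells and 100% = S159A mutant with DMSO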
Target sequence (Q8VD66 whole entry, looked up): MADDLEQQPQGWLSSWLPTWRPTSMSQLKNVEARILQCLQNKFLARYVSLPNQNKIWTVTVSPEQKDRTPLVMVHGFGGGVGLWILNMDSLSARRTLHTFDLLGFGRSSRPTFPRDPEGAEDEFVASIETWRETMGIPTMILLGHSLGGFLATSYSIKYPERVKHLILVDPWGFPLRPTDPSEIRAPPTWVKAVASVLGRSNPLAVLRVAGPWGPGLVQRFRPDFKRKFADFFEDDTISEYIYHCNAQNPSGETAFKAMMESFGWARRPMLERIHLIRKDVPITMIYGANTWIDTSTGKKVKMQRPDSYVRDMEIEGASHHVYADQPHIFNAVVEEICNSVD
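assay system = mABHD4 protein | compound dosing = single nominal dose of 8.92 µM, 0.89% DMSO final | read-out basis = percent inhibition of probe binding, normalized to plate controls | schedule = Enzyme–compound pre-incubation 45 min, then probe 60 min, both 25 °C | detection = fluorescence polarization, excitation 525 nm, emission 598 nm, BODIPY TMR filters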
TCR-CD3 inh – blocks the human TCR-CD3 interaction; TAMRA-labeled TCR probe fluorescence, biochemical; inhibition, % at 9.4 µM; actives 0.37% (n = 360,000); in the data active = inhibition above about 19%;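 also: recombinant mutant TCR 2C K166C tagged with TAMRA read by polarization; 0% = receptor in buffer alone and 100% = receptor with positive control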
rCAG binder – binds r(CAG) RNA repeats. r(CAG) RNA repeat, TO-PRO-1 dye displacement fluorescence. inhibition, % at 3 µM. actives 1.3% (n = 370,000);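 active = inhibition above the plate cutoff, the mean of all test compounds on that plate plus 3 SD, cut at about 35% in these data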;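 also: 0% = DMSO alone and 100% = 100 µM mitoxantrone as full dye displacement; higher means more dye released from RNA so lower well fluorescence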
rCAG bind conf – r(CAG) RNA repeat binding, confirmation. shares compounds with rCAG binder. TO-PRO-1 dye displacement fluorescence. inhibition, % at 3 µM. actives 70% (n = 4,300). AID 652065;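 active = inhibition above a per-plate cutoff, the mean inhibition of sample wells plus 3 SD, cut at about 35% in these data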;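 also: loss of TO-PRO-1 fluorescence as compound displaces dye from 1x1 AA loop RNA; 0% = DMSO only wells and 100% = 100 µM mitoxantrone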
DNA CAG counter – DNA CAG dye complex inhibition counter-screen; shares compounds with rCAG binder; d(CAG) DNA oligo TO-PRO-1 dye displacement, fluorescence; inhibition, % at 3 µM; actives 94% (n = 4,300); AID 652068;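 active = inhibition above its plate's cutoff, the mean test-well inhibition plus 3 SD, cut at about 4.8% in these data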;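 also: 0% = DNA dye mix with DMSO and 100% = 100 µM mitoxantrone; hits displace the dye from DNA and so lower well fluorescence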
DNA CAG DR – DNA CAG dye complex inhibition, dose response counter-screen. shares compounds with rCAG binder. DNA CAG/GTC duplex TO-PRO-1 dye displacement fluorescence. IC50, µM. actives 20% (n = 250). AID 686960; in the data active = IC50 below about 10 µM
Active calls of the source: *; i = inactive; nt = no result shown.

SMILES	SIAE inh	HTRA1 inh	PRMT1 inh	ABHD4 inh	TCR-CD3 inh	rCAG binder	rCAG bind conf	DNA CAG counter	others
CCCCCCCCN1C(=O)[C@@H](CC(=O)N2CCCC2)C[C@@]2(C(=O)OC)C1=C[C@H](COCc1ccccc1)O[C@@H]2C	1	nt	2	1	nt	-1	nt	nt
COC(=O)c1ccccc1NC1=C/C(=N\S(=O)(=O)c2cccs2)c2ccccc2C1=O	0	21	6	13	-3	7	nt	nt
CS(=O)(=O)N1C[C@]2(c3ccccc3)CC1Cc1ccccc12	10	nt	4	4	nt	nt	nt	nt
Cc1ccc(NC(=O)Nc2cccc(Cl)c2)c(C(=O)O)c1	-10	-9	2	3	0	47*	21	3
COc1ccc(-n2c(COc3ccc(C)cc3)nnc2SCC(=O)Nc2ccc(S(=O)(=O)Nc3cc(C)nc(C)n3)cc2)cc1	-5	nt	-1	-7	nt	51*	44*	14*
O=C(C1CCCO1)N1CCN(C2=Nc3ccccc3Sc3ccccc32)CC1 (stereo unspecified)	-4	nt	-4	-3	nt	2	nt	nt
O=C(Nc1ccccc1C(=O)O)c1cccc(NC(=O)c2ccc(Br)o2)c1	-16	-16	11	-40	2	45*	40*	7.8*
O=C(O)c1ccc(Cl)c(S(=O)(=O)N2CCC(Cc3ccccc3)CC2)c1	-4	-11	1	0	5	62*	45*	13*
CC(=O)Nc1ccccc1OCC(=O)c1cc(C)n(Cc2cccs2)c1C	-7	-13	1	2	0	-3	nt	nt
CNC(=O)N(O)C1N(/N=C/c2ccc(SC)cc2)C(=S)SC1(C)C (stereo unspecified)	1	3	-1	-1	-8	-1	nt	nt
O[C@H](COc1cccc(C(F)(F)F)c1)CN1CCC(C(O)(c2ccccc2)c2ccccc2)CC1	-8	nt	-1	8	nt	-3	nt	nt
Cc1ccc(CN2CCCCC(NC(=O)c3ccc4ccccc4c3)C2=O)cc1 (stereo unspecified)	6	nt	-2	0	nt	4	nt	nt
CCc1cc(C(=O)O)c(NC(=O)/C=C/c2ccc(OC)c(OC)c2)s1	-24	-2	-1	6	-5	56*	40*	9.9*
CCc1nnc(NS(=O)(=O)c2ccc(NC(=S)NC(=O)c3ccc(F)cc3)cc2)s1	0	-14	1	1	-5	64*	52*	19*
Cc1oc2c(C)c3oc(=O)c(CCC(=O)N4CCC(C(=O)NCCC(=O)O)(c5ccccc5)CC4)c(C)c3cc2c1C	1	-10	5	0	-1	35*	58*	16*
O=C(NCc1ccccc1)c1ccc2c(=O)[nH]c3c(C(=O)NCC4CCCO4)sc(=S)n3c2c1 (stereo unspecified)	-2	-4	1	26	5	50*	91*	66*
COc1cc(/C=N/Nc2ccc(Cl)c(C(=O)O)c2)ccc1OC(=O)c1ccccc1F	9	-4	5	16	-1	66*	80*	47*
CCCCCCCCN1C(=O)[C@@H](CC(=O)NCCc2ccccc2OC)C[C@@]2(C(=O)OC)C1=C[C@H](C(C)(C)C)O[C@@H]2C	3	nt	6	6	-3	0	nt	nt
CCCOc1ccc(C(=O)N/N=C/c2ccc(-c3ccc(S(=O)(=O)Nc4ncccn4)cc3)o2)cc1	-5	-31	4	-11	3	54*	60*	24*
COc1ccc(OCC(=O)Nc2cccc(C(=O)Nc3ccccc3C(=O)O)c2)cc1	-24	-16	7	-14	3	51*	62*	17*
COC(=O)c1sc(S(=O)(=O)Nc2ccc(Br)cc2)c(C(=O)OC)c1C	-1	-5	-3	-9	1	57*	42*	14*
CCN(CC)C(=O)CC[C@H]1CC[C@]2(CCCN(Cc3ccccn3)C2)O1	2	nt	-1	0	nt	-1	nt	nt
N#C/C(=N\Nc1ccc(S(=O)(=O)N2CCCCCC2)cc1)C(N)=S	11	4	6	22	3	45*	44*	14*
O=S(=O)(Nc1ncccn1)c1ccc(NC(=S)NCCc2ccc(Cl)cc2)cc1	5	-3	-8	2	0	38*	10	2
COC(=O)[C@]1(C#N)CC(=O)N(CC(C)C)[C@@H]1c1ccccc1	0	nt	1	4	nt	-1	nt	nt
SMILES	SIAE inh	HTRA1 inh	PRMT1 inh	ABHD4 inh	TCR-CD3 inh	rCAG binder	rCAG bind conf	DNA CAG counter	others
CN(C)S(=O)(=O)c1cccc(C(=O)N/N=C\c2cccc(C#N)c2)c1	2	nt	-4	4	nt	1	nt	nt
O=C(NCCCN1CCN(c2ccc(F)cc2)CC1)Nc1ccccc1	1	nt	1	7	nt	4	nt	nt
COc1cc(C)c(C(=O)Oc2cc(C)c(C(=O)O)c(O)c2C)c(OC)c1C	-4	-32	-4	-17	-1	52*	55*	17*
CN(C)S(=O)(=O)c1ccc(C(=O)Nc2cc3c(cc2C(=O)O)OCCCO3)cc1	-26	-6	7	-15	-10	59*	29	5.1*
CNC(=S)Nc1cc(S(=O)(=O)Nc2cc(Cl)ccc2Cl)ccc1N1CCCC1	4	-4	7	10	-5	37*	43*	19*
CCOc1ccc(N2CC(C(=O)Nc3ccc(S(=O)(=O)Nc4nccs4)cc3)CC2=O)cc1 (stereo unspecified)	-4	10	3	10	-1	49*	34	12*
O=S1(=O)c2c(NCc3ccco3)cccc2Oc2ccccc2CN1Cc1cn(Cc2ccc(C(F)(F)F)cc2)nn1	3	nt	-2	-6	nt	12	nt	nt
Cc1c(C(O)(c2ccccc2)c2ccccc2)[n+]2ccccc2n1C	4	nt	-1	4	nt	nt	nt	nt
Cc1ccc(-c2nn(Cc3ccccc3)cc2/C=C/C(=O)O)cc1C	0	-8	0	-8	7	19	nt	nt
CCOC(=O)C1=C(C)N(C[C@@H]2CC[C@@H](Cc3ccc(-c4ccccc4)cc3)O2)C(=O)NC1c1ccc(SCc2ccco2)c([N+](=O)[O-])c1 (stereo partly specified)	-11	-43	17	13	6	49*	36*	19*
Cn1cccc1C(=O)N1CCN(S(=O)(=O)c2ccc(Br)s2)CC1	0	nt	-1	2	nt	4	nt	nt
